A short description of experiment [1]: The binding affinity towards N-labeled Erythromycin-resistant ErmAM methylase evaluated by NMR. In short, it runs like this: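 Uniformly 15N-labeled ErmAM, 0.3 mM in H2O/D2O 9:1 with 20 mM BisTris, 10 mM DTT, pH 6.5. Ligand added in perdeuterated DMSO. Sensitivity-enhanced 15N HSQC run at 30 °C with and without ligand, screening at 1.0 mM. KD from chemical shift changes versus ligand concentration, fit to a single-site model by least-squares grid search.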

The target in experiment [2] is T1, rRNA adenine N-6-methyltransferase (Streptococcus pneumoniae, UniProt P21236).
T1 sequence (P21236 whole entry): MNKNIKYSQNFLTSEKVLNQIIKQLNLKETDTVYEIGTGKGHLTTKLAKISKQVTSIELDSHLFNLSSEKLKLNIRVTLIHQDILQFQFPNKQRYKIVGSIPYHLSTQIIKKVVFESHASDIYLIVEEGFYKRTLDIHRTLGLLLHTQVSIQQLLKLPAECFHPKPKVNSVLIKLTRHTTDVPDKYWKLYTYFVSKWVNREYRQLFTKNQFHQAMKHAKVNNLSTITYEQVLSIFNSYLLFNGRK
Description: Inhibitory activity against ErmAM methylase. A digest of the protocol:
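Radiometric methyltransferase assay in 50 mM Tris pH 7.5, 100 mM KCl, 4 mM MgCl2, 1 mM DTT with 95 nM ErmAM. Enzyme was preincubated with compound for 15 min at room temperature, in duplicate. Reaction was then started with 250 nM S-adenosyl-L-[methyl-3H]methionine and 80 nM E. coli rRNA and run 2 h at room temperature. It was stopped with 10% TCA/100 mM KCl on ice. TCA-precipitated counts were read after filtration. IC50 was taken from percent inhibition versus control plotted against concentration.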

Experiment [3] addresses rRNA adenine N-6-methyltransferase (Bacillus subtilis, UniProt P13956). The experiment is described as follows: Inhibitory activity against ErmC methylase. A digest of the protocol: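 ErmC′ (143 nM) preincubated with compound, in duplicate, 15 min at room temperature in 50 mM Tris pH 7.5, 40 mM KCl, 4 mM MgCl2, 10 mM DTT. Started with 250 nM S-adenosyl-L-[methyl-3H]methionine and 80 nM E. coli rRNA, 2 h room temperature. Stopped with 10% TCA/100 mM KCl, filtered, washed. Precipitated counts taken as percent inhibition versus no-inhibitor wells, and IC50 read from concentration curve.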

Experiment [4] can be described thus: The binding affinity towards ErmAM methylase identified by NMR.

SMILES strings stand for the structures. pKd, pKi: −log10 of the molar value.

rRNA adenine N-6-methyltransferase (Bacillus subtilis, UniProt P13956), sequence (P13956 whole entry): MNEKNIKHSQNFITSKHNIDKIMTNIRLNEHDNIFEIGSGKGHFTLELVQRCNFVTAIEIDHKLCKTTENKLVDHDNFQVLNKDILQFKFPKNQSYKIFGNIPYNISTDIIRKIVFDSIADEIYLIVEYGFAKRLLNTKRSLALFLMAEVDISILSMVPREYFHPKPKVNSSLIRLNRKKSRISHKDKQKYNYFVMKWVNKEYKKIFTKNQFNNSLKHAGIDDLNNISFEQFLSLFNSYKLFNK

A word on the pKd: it is −log10 of the Kd, conventionally taken in molar units. Lower therefore signals a high Kd. In experiment [1], `c1cnc2[nH]ccc2c1` had a pKd of 2.89.
Usually pKi stands for the negative decadic logarithm of the Ki, by convention in mol/L. Low values mean a high Ki, high ones a low Ki. Take `Nc1nc(NC2Cc3ccccc3C2)nc(N2CCC(C(=O)O)CC2)n1`: the pKi in experiment [2] and in experiment [3] was < 4.00 in each case.
Regarding `Nc1ncnc2c1ncn2[C@@H]1O[C@H](CSCC[C@H](N)C(=O)O)[C@@H](O)[C@H]1O` [S-ADENOSYLHOMOCYSTEINE], the pKi in experiment [2] was 4.40.
Regarding `Nc1nc(NC2CCCCC2)nc(N2CCCCC2)n1`, the pKi is 4.12 in experiment [2] and < 4.00 in experiment [3].
For `c1ccc2c(c1)CC(Nc1ncnc(N3CCCCC3)n1)C2`, the results for the pKi in experiment [2] and in experiment [3] were < 4.12 and < 4.00, respectively.
Molecule `CSc1nc(N)nc(N)n1` gave a pKd in experiment [1] of 3.00.
Take `Nc1nc(NC2Cc3ccccc3C2)nc(N2CCC(C(=O)NCCc3c[nH]c4ccccc34)CC2)n1`: the pKi in experiment [2] is 5.70; in experiment [3], 4.70.
Consider `Nc1nc(NC2CCCCC2)nc(-c2ccc(O)cc2)n1`, for which the pKd in experiment [4] was 3.51.
As for `Nc1nc(NC2Cc3ccccc3C2)nc(N2CCCC(CO)C2)n1` (configuration not stated), the pKi in experiment [2] is 4.90; in experiment [3], < 4.00.
Take `Nc1nc(NC2Cc3ccccc3C2)nc(N2CCCCC2)n1`: the pKi in experiment [2] is 5.10; in experiment [3], 4.12.
The molecule `Nc1nc(N)nc(N2CCCCC2)n1` gave a pKd in experiment [4] of 2.30.
Turning to `Nc1nc(NC2Cc3ccccc3C2)cc(-c2ccc(NCCCc3ccccc3O)cc2)n1`, the values for the pKi in experiment [2] and in experiment [3] were 5.12 and 4.90, respectively.
Consider `Nc1nc(N)nc(-c2ccc(O)cc2)n1`, for which the pKd in experiment [4] is 1.92.
On to `Nc1ccc(-c2cc(NC3Cc4ccccc4C3)nc(N)n2)cc1`, for which the values for the pKi in experiment [2] and in experiment [3] were 4.12 and < 4.00, respectively.
In the same order, the values of `Oc1nc(NC2Cc3ccccc3C2)nc(N2CCCCC2)n1` are < 4.00 and < 4.00.
In the same order, the values of `Nc1nc(NC2Cc3ccccc3C2)nc(C2CCCCC2)n1` are 4.60 and < 4.00.
In the same order, the values of `Nc1nc(NCCCc2c(O)cc(Cl)cc2Cl)nc(NC2Cc3ccccc3C2)n1` are 5.00 and < 4.00.
For the molecule `Nc1nc(NC2CCc3ccccc32)nc(N2CCCCC2)n1` (configuration not stated), the figures for the pKi in experiment [2] and in experiment [3] were 4.12 and < 4.00, respectively.
In the same order, the values of `COc1ccc2c(c1)CC(Nc1nc(N)nc(N3CCCCC3)n1)C2` (configuration not stated) are 5.22 and 4.12.
In the same order, the values of `Nc1nc(NC2Cc3ccc(F)cc3C2)nc(N2CCCCC2)n1` (configuration not stated) are 5.52 and 4.43.
In the same order, the values of `CN(c1nc(N)nc(N2CCCCC2)n1)C1CCCCC1` are < 4.00 and < 4.00.
Turning to `C[C@@H](Nc1nc(N)nc(N2CCCCC2)n1)c1ccccc1`, the pKi in experiment [2] and in experiment [3] was < 4.00 each time.
Consider `Nc1nc(N2CCCCC2)nc(N2CCCCC2)n1`, for which the pKi in experiment [2] and in experiment [3] was < 4.00 throughout.
As to `Nc1nc(NC2CCCCC2)nc(NC2Cc3ccccc3C2)n1`, the pKi in experiment [2] and in experiment [3] was < 4.00 each time.
Consider `CSc1nc(N)nc(NC2Cc3ccccc3C2)n1`, for which the pKi in experiment [2] is 5.00; in experiment [3], < 4.00.
Consider `Nc1nc(Nc2ccccc2)nc(N2CCCCC2)n1`, for which the pKi in experiment [2] and in experiment [3] was < 4.00 throughout.
`Nc1ccc(-c2nc(N)nc(NC3Cc4ccccc4C3)n2)cc1`: the pKi in experiment [2] is 4.46; in experiment [3], < 4.30.
In the same order, the values of `Nc1nc(NC2Cc3ccccc3C2)nc(N2CCC(CO)CC2)n1` are 5.05 and 4.12.
In the same order, the values of `Nc1cccc(-c2nc(N)nc(NC3Cc4ccccc4C3)n2)c1` are 5.40 and 5.00.
